In series [1] the target is T1, Sphingosine kinase 1 (Homo sapiens, UniProt Q9NYA1). The experiment in a line: Inhibition of human C-terminal His6-tagged SPHK1 expressed in fall armyworm sf9 cells assessed as reduction in S1P formation using sphingosine as substrate after 1 hr by FITC-based caliper assay.
Series [2] deals with T1, Sphingosine kinase 1. The experiment in a line: Inhibition of SPHK1 in human whole-blood using C17-sphingosine as substrate assessed as reduction in C17-S1P production preincubated for 30 mins followed by substrate addition measured after 10 mins by MS analysis.
In a further series the target is T2, Sphingosine kinase 2 (Homo sapiens, UniProt Q9NRA0).
T2 sequence (Q9NRA0 whole entry): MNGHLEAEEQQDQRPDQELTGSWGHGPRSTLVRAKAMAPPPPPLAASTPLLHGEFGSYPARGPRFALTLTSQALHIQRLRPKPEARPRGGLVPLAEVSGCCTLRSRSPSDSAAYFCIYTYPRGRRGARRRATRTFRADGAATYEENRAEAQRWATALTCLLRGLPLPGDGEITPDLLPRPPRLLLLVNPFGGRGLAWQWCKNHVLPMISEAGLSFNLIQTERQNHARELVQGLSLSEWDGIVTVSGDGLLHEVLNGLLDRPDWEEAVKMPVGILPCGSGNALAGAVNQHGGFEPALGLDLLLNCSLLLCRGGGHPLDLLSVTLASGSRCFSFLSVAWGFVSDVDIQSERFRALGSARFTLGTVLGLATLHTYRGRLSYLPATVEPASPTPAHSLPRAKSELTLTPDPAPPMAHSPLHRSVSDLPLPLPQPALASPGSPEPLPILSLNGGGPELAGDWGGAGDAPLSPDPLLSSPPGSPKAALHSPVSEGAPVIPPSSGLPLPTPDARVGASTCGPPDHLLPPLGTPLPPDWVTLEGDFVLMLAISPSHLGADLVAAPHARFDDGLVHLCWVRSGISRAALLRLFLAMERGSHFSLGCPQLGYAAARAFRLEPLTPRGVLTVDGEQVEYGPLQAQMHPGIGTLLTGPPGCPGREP
The experiment in a line: Inhibition of SPHK2 (unknown origin) by FITC-based caliper assay. The gist of the method:
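Recombinant SphK2 enzyme assay measuring FITC-S1P formation, with product resolved by microfluidic mobility-shift separation. Dose-response gives IC50. Reported values are the mean of two or more independent assays.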

Series [3] deals with T1, Sphingosine kinase 1. The experiment in a line: Inhibition of human C-terminal His6-tagged SPHK1 expressed in fall armyworm sf9 cells assessed as reduction in ADP formation using sphingosine as substrate preincubated for 15 mins followed by substrate addition after 1 hr by transcreener-based fluorescence polarization assay.
In series [4] the target is T1, Sphingosine kinase 1. The experiment in a line: Inhibition of SPHK1 in human MDA1483 cells using C17-sphingosine as substrate assessed as reduction in C17-S1P formation preincubated for 30 mins with substrate measured after 15 mins by LC-MS analysis. The format is cell-based.
Series [5] addresses Sphingosine 1-phosphate receptor 5 (Homo sapiens, UniProt Q9H228). The experiment in a line: Binding affinity to S1PR5 (unknown origin).
In series [6] the target is Sphingosine 1-phosphate receptor 3 (Homo sapiens, UniProt Q99500). The experiment in a line: Binding affinity to S1PR3 (unknown origin).
Series [7] in a line: Cytotoxicity in human MDA1483 cells at 50 uM by MTT assay. The format is cell-based. Particulars: mda1483, 50 µM. A general note: Formazan colour is commonly taken as a measure of viable cells.
Series [8] can be described thus: Solubility of the compound. Type of series: physicochemical.
In series [9] the target is Sphingosine kinase 1 (Homo sapiens, UniProt Q9NYA1, S225A). Put plainly: Binding affinity to human C-terminal His6-tagged SPHK1 S225A mutant expressed in fall armyworm sf9 cells after 1 hr by ITC analysis. Background: Isothermal titration calorimetry measures the heat released or taken up as one component is titrated into another.

pIC50, pKd: −log10 of the molar value.

T1 sequence (Q9NYA1 whole entry): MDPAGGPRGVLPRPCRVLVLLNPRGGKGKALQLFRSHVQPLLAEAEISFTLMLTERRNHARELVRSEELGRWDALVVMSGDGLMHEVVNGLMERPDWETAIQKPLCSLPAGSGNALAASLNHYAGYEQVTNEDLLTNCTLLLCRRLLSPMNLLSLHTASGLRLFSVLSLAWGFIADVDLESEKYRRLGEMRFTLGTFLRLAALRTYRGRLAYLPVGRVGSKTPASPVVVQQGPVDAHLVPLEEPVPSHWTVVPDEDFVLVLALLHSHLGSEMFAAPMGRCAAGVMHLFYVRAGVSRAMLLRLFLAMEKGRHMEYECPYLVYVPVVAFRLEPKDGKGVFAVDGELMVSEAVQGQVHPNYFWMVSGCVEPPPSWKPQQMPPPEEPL
Sphingosine kinase 1 (Homo sapiens, UniProt Q9NYA1, S225A), sequence (Q9NYA1 whole entry S225A): as the sequence (Q9NYA1 whole entry) above, with S225A counted along it
Sphingosine 1-phosphate receptor 5, sequence (Q9H228 whole entry): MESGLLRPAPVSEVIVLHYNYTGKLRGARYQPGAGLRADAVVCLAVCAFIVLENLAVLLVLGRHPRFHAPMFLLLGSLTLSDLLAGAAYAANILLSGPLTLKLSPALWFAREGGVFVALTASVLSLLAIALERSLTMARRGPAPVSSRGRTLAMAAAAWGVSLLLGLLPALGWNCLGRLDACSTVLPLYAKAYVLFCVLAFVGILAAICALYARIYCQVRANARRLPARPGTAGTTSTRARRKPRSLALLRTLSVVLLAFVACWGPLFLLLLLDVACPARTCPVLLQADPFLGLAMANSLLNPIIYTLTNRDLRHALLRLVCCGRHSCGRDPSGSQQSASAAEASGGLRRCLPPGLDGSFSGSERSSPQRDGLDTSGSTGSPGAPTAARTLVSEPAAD
Sphingosine 1-phosphate receptor 3, sequence (Q99500 whole entry): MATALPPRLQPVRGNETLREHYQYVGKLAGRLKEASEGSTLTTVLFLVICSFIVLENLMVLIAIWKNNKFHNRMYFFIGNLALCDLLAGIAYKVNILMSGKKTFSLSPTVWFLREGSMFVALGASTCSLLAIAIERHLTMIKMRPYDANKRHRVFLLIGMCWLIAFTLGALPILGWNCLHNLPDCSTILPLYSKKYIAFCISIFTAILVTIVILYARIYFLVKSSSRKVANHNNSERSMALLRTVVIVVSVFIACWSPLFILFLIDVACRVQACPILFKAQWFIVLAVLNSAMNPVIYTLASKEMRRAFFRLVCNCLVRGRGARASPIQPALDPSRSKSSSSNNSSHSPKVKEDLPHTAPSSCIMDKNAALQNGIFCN

For `Cc1cc(CS(=O)(=O)c2ccccc2)cc(OCc2ccc(CN3CC[C@H](O)C3)cc2)c1`, the negative logarithm of the IC50 (pIC50) (as a rule, the negative decadic logarithm of the IC50, by convention in mol/L) is 8.59 at Sphingosine kinase 1 [1]; 8.28 at Sphingosine kinase 1 [2]; 6.35 against Sphingosine kinase 2; 8.52 on Sphingosine kinase 1 [3]; 10.52 at Sphingosine kinase 1 [4].

With `CC(C)c1cccc(OCc2ccc(CN3CCC[C@@H]3CO)cc2)c1`, the pIC50 was 8.32 at Sphingosine kinase 1 [1]; 7.72 on Sphingosine kinase 1 [2]; over 8.77 against Sphingosine kinase 2; 9.10 at Sphingosine kinase 1 [3]; 9.22 at Sphingosine kinase 1 [4].

Consider `Cc1cc(CS(=O)(=O)c2ccccc2)cc(OCc2ccc(CN3CC[C@@H](O)C3)cc2)c1`, for which the negative-log IC50 (pIC50) at Sphingosine kinase 1 [3] is 7.55; at Sphingosine kinase 1 [4], 7.52.

As for `OC[C@H]1CCCN1Cc1ccc(COc2cccc(C3CCCCC3)c2)cc1`, the negative logarithm of the IC50 (pIC50) is over 8.77 on Sphingosine kinase 1 [1]; 8.82 on Sphingosine kinase 1 [2]; over 8.77 against Sphingosine kinase 2; 9.15 at Sphingosine kinase 1 [3]; 10.52 on Sphingosine kinase 1 [4].

As for `Cc1nc2ccc(-c3ccc(CN4CCC[C@@H]4CO)cc3)cc2n1CC1CCCC1`, the figures for the pIC50 on Sphingosine kinase 1 [3] and at Sphingosine kinase 1 [4] were 7.96 and 8.00, respectively.

Regarding `Cc1nc2ccc(-c3ccc(CN4CCCC4)cc3)cc2n1C[C@H]1CCCO1`, the pIC50 on Sphingosine kinase 1 [3] was under 4.00.

In the case of `Cc1cc(CS(=O)(=O)c2ccccc2)cc(OCc2ccc(CN3C[C@@H](O)[C@H](O)C3)cc2)c1`, the pIC50 was 8.70 at Sphingosine kinase 1 [1]; 8.19 at Sphingosine kinase 1 [2]; 6.33 against Sphingosine kinase 2; 8.70 at Sphingosine kinase 1 [3]; 9.77 at Sphingosine kinase 1 [4].

On to `Cc1nc2ccc(-c3ccc(CN4CCC[C@@H]4CO)cc3)cc2n1CC(C)C`, for which the values for the negative logarithm of the IC50 (pIC50) at Sphingosine kinase 1 [3] and at Sphingosine kinase 1 [4] were 6.54 and 6.36, respectively.

For `Cc1nc2ccc(-c3ccc(CN4CCC[C@@H]4CO)cc3)cc2n1Cc1ccccc1`, the results for the negative-log IC50 (pIC50) at Sphingosine kinase 1 [3] and on Sphingosine kinase 1 [4] were 6.36 and 6.60, respectively.

Turning to `Cc1nc2ccc(-c3ccc(CN4CCC[C@H]4CO)cc3)cc2n1C[C@@H]1CCCO1`, the pIC50 at Sphingosine kinase 1 [1], at Sphingosine kinase 2, on Sphingosine kinase 1 [3] and on Sphingosine kinase 1 [4] was under 4.00 each time.

For `Cc1nc2ccc(-c3ccc(CN4CCC[C@H]4CO)cc3)cc2n1C[C@H]1CCCO1`, the negative-log IC50 (pIC50) on Sphingosine kinase 1 [1] was under 4.00; on Sphingosine kinase 2, under 4.00; at Sphingosine kinase 1 [3] it was 4.51; at Sphingosine kinase 1 [4], 5.01.

As to `Cc1cc(CS(=O)(=O)c2ccccc2)cc(OCc2ccc3[nH]cnc3c2)c1`, the pIC50 is 4.32 at Sphingosine kinase 1 [1], 4.32 on Sphingosine kinase 1 [3] and 4.57 at Sphingosine kinase 1 [4].

Turning to `Cc1cc(CS(=O)(=O)c2ccccc2)cc(OCc2ccc3[nH]c(N)nc3c2)c1`, the pIC50 at Sphingosine kinase 1 [1] is 5.85; in [5], under 5.00; in [6] it was under 5.00; against Sphingosine kinase 2, 4.40; on Sphingosine kinase 1 [3] it was 5.77; on Sphingosine kinase 1 [4] it was 6.74. Also, the Activity result in [7] is “Non-Toxic”. Besides, the solubility entry in [8] is given as “Insoluble”.

For the compound `Cc1nc(-c2cccc(OCc3ccc(CN4CCC[C@@H]4CO)cc3)c2)no1`, the pIC50 on Sphingosine kinase 1 [1] was 7.60; on Sphingosine kinase 1 [2], 6.76; at Sphingosine kinase 2 it was 8.62; on Sphingosine kinase 1 [3], 8.35; on Sphingosine kinase 1 [4] it was 8.77.

As to `Cc1cc(CS(=O)(=O)c2ccccc2)cc(OCc2ccc(CN3C[C@@H](O)[C@@H](O)C3)cc2)c1`, the pIC50 on Sphingosine kinase 1 [1] is 8.41; on Sphingosine kinase 1 [2], 7.42; on Sphingosine kinase 2, 5.14; on Sphingosine kinase 1 [3] it was 8.41; at Sphingosine kinase 1 [4] it was 9.00.

For `Cc1cc(CS(=O)(=O)c2ccccc2)cc(OCc2ccc(CNCCO)cc2)c1`, the pIC50 is 7.84 at Sphingosine kinase 1 [1], 4.45 on Sphingosine kinase 2, 8.28 on Sphingosine kinase 1 [3] and 8.46 on Sphingosine kinase 1 [4].

With `Cc1nc2ccc(-c3ccc(CN4CCC[C@@H]4CO)cc3)cc2n1CCC(C)C`, the pIC50 on Sphingosine kinase 1 [3] was 8.15; on Sphingosine kinase 1 [4], 8.40.

For `Cc1nc2ccc(-c3ccc(CN4CCC[C@@H]4CO)cc3)cc2n1C[C@@H]1CCCO1`, the pIC50 on Sphingosine kinase 1 [1] was 4.90; against Sphingosine kinase 2, under 4.00; at Sphingosine kinase 1 [3], 5.34; at Sphingosine kinase 1 [4], 5.68. Further, on Sphingosine kinase 1 [9], the negative logarithm of the Kd (pKd) (in general, the Kd on a negative log10 scale, so that one unit is a factor of ten) is 4.92.

`Cc1nc2ccc(-c3ccc(CN4CCC[C@@H]4CO)cc3)cc2n1C[C@H]1CCCO1`: the pIC50 was 6.06 on Sphingosine kinase 1 [1], 4.34 against Sphingosine kinase 2, 6.72 on Sphingosine kinase 1 [3] and 7.09 at Sphingosine kinase 1 [4]. On Sphingosine kinase 1 [9], this compound had a pKd of 5.54.

For `Cc1nc2ccc(-c3ccc(CN4CCC[C@@H]4CO)cc3)cc2n1CCC1CCC1`, the figures for the negative-log IC50 (pIC50) at Sphingosine kinase 1 [3] and at Sphingosine kinase 1 [4] were 8.10 and 8.40, respectively.

With `O=C(Nc1cccc(OCc2ccc(CN3CCC[C@@H]3CO)cc2)c1)c1ccccc1`, the pIC50 at Sphingosine kinase 1 [1] is 5.01; at Sphingosine kinase 1 [2], under 5.06; at Sphingosine kinase 2, 6.84; on Sphingosine kinase 1 [3], 5.44; on Sphingosine kinase 1 [4], 5.92.

On to `O=S(=O)(Cc1cccc(OCc2ccc(CN3CCC[C@@H]3CO)cc2)c1)C1CC1`, for which the pIC50 on Sphingosine kinase 1 [1] is 7.39; at Sphingosine kinase 1 [2], 5.83; at Sphingosine kinase 2, 6.79; on Sphingosine kinase 1 [3] it was 8.00; at Sphingosine kinase 1 [4], 8.77.

In the case of `CS(=O)(=O)Cc1cccc(OCc2ccc(CN3CCC[C@@H]3CO)cc2)c1`, the results for the negative logarithm of the IC50 (pIC50) on Sphingosine kinase 1 [3] and at Sphingosine kinase 1 [4] were 6.36 and 6.28, respectively.

Turning to `O=S(=O)(Cc1cccc(OCc2ccc(CN3CCC[C@@H]3CO)cc2)c1)c1ccccc1`, the negative-log IC50 (pIC50) on Sphingosine kinase 1 [1] is 8.62; on Sphingosine kinase 1 [2], 7.46; on Sphingosine kinase 2, 6.79; at Sphingosine kinase 1 [3], 8.70; at Sphingosine kinase 1 [4] it was 9.52.

Values taken from ChEMBL document CHEMBL4007442, “Discovery of a Potent and Selective Sphingosine Kinase 1 Inhibitor through the Molecular Combination of Chemotype-Distinct Screening Hits” (J Med Chem, 2017).
